From ChEMBL document CHEMBL5620421, “2,6-Disubstituted 7-(naphthalen-2-ylmethyl)-7H-purines as a new class of potent antitubercular agents inhibiting DprE1” (Eur J Med Chem, 2023)
In brackets after ≈: the same amount, converted by molar mass. Activity calls are given as the source filed them. The rule behind the calls is not given here.

Assays:
[1] = tested on: Mycobacterium avium; assay: Antitubercular activity against Mycobacterium avium CNCTC My 330/88 assessed as inhibition of bacterial growth measured after 14 days of incubation by Sulas semisynthetic medium based assay; assay type: functional; details: CNCTC My 330/88, 336 h, time 14 day
Procedure, shortened: (§1)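 M. avium was tested by the micromethod in Sula's semisynthetic medium. Compounds in DMSO at 1000 to 0.5 μmol/L. Incubation at 37 °C, read at 14 and 21 days. MIC is the lowest concentration giving >99% growth inhibition.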

[2] = tested on: Mycobacterium kansasii; assay: Antitubercular activity against Mycobacterium kansasii CNCTC My 235/80 assessed as inhibition of bacterial growth measured after 14 days of incubation by Sulas semisynthetic medium based assay; assay type: functional; details: CNCTC My 235/80, 336 h, time 14 day
Procedure, shortened: (§2)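 Micromethod in Sula's semisynthetic medium. MIC is the lowest concentration inhibiting >99% of the mycobacterial population. Isoniazid was the standard.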

[3] = tested on: Klebsiella pneumoniae; assay: Antibacterial activity against ESBL negative Klebsiella pneumoniae C1950 assessed as inhibition of bacterial growth incubated for 24 to 48 hrs by microdilution broth method; assay type: functional, organism-based; details: time 24-48 hrs
Procedure, shortened: (§3)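 Clinical isolates kept at –70 °C and subcultured twice on Mueller-Hinton agar, using the second subculture. Broth microdilution in Mueller-Hinton broth at pH 7.4 with two-fold serial compound dilutions and DMSO ≤1% final. Inoculum was 10 μL of a 1.5 × 10⁸ CFU/mL suspension. Incubated at 36 °C ± 1 °C and read at 24 h and 48 h. MIC taken as 95% growth inhibition.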

[4] = tested on: Escherichia coli; assay: Antibacterial activity against Escherichia coli A1235 assessed as inhibition of bacterial growth incubated for 24 to 48 hrs by microdilution broth method; assay type: functional, organism-based; details: time 24-48 hrs; procedure, shortened: as §3
[5] = Selectivity index, ratio of IC50 for cytotoxicity against human HepG2 cells by MTT assay to MIC99 for antitubercular activity against Mycobacterium tuberculosis CNCTC My 331/88 (H37Rv) assessed as inhibition of bacterial growth measured after 14 days of incubation; assay type: functional; details: time 14 day
Procedure, shortened: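 HepG2 cells, 15 × 10³/well, were attached overnight and exposed 24 h to serial dilutions (DMSO ≤1%). Read by MTT at 0.5 mg/mL for 1 h and 570 nm. IC50 from 4-parameter regression, three independent experiments in triplicate. SI is HepG2 IC50 divided by H37Rv MIC99.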

[6] = tested on: Staphylococcus epidermidis; assay: Antibacterial activity against Staphylococcus epidermidis C1936 assessed as inhibition of bacterial growth incubated for 24 to 48 hrs by microdilution broth method; assay type: functional, organism-based; details: time 24-48 hrs; procedure, shortened: as §3
[7] = tested on: Mycobacterium tuberculosis; assay: Antitubercular activity against Mycobacterium tuberculosis CNCTC My 331/88 (H37Rv) assessed as inhibition of bacterial growth measured after 14 days of incubation by Sulas semisynthetic medium based assay; assay type: functional; details: 336 h, time 14 day
Procedure, shortened: (§4)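 Micromethod MIC in Sula's semisynthetic medium. MIC is the lowest concentration inhibiting >99% of the mycobacterial population. Isoniazid was the standard drug.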

[8] = tested on: Staphylococcus aureus; assay: Antibacterial activity against Staphylococcus aureus C1947 assessed as inhibition of bacterial growth incubated for 24 to 48 hrs by microdilution broth method; assay type: functional, organism-based; details: time 24-48 hrs; procedure, shortened: as §3
[9] = tested on: Enterococcus faecium; assay: Antibacterial activity against vancomycin-resistant Enterococcus faecium assessed as inhibition of bacterial growth incubated for 24 to 48 hrs by microdilution broth method; assay type: functional, organism-based; details: time 24-48 hrs
Procedure, shortened: (§5)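 Clinical isolates, stored at −70 °C, were passaged twice on Mueller-Hinton agar. Broth microdilution in Mueller-Hinton broth, pH 7.4, with twofold serial dilutions. DMSO was at most 1% final. Inoculum 1.5 × 10⁸ CFU/mL suspension. MIC is 95% growth inhibition, read after 24 and 48 h at 36 °C.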

[10] = tested on: HepG2; assay: Cytotoxicity against human HepG2 cells incubated for 24 hrs by MTT assay; assay type: functional, cell-based; details: HepG2, 24 h
Procedure, shortened: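 HepG2 cells in DMEM with 10% FBS, seeded at 15 × 10³ cells/well and attached overnight. Exposed for 24 h to serial dilutions prepared from DMSO stocks, final DMSO ≤1%. Then given fresh medium with 0.5 mg/mL MTT for 1 h at 37 °C. Formazan dissolved in DMSO and read at 570 nm. IC50 from 4-parameter nonlinear regression; three independent experiments in triplicate, mean ± SD.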

[11] = tested on: Mycobacterium kansasii; assay: Antitubercular activity against Mycobacterium kansasii CNCTC My 235/80 assessed as inhibition of bacterial growth measured after 21 days of incubation by Sulas semisynthetic medium based assay; assay type: functional; details: CNCTC My 235/80, 504 h, time 21 day; procedure, shortened: as §2
[12] = tested on: Mycobacterium avium; assay: Antitubercular activity against Mycobacterium avium CNCTC My 330/88 assessed as inhibition of bacterial growth measured after 21 days of incubation by Sulas semisynthetic medium based assay; assay type: functional; details: CNCTC My 330/88, 504 h, time 21 day; procedure, shortened: as §1
[13] = tested on: Pseudomonas aeruginosa; assay: Antibacterial activity against multidrug-resistant Pseudomonas aeruginosa A1245 assessed as inhibition of bacterial growth incubated for 24 to 48 hrs by microdilution broth method; assay type: functional, organism-based; details: time 24-48 hrs; procedure, shortened: as §5
[14] = tested on: Mycobacterium kansasii; assay: Antitubercular activity against Mycobacterium kansasii CNCTC My 235/80 assessed as inhibition of bacterial growth measured after 7 days of incubation by Sulas semisynthetic medium based assay; assay type: functional; details: CNCTC My 235/80, 168 h, time 7 day; procedure, shortened: as §2
[15] = tested on: Klebsiella pneumoniae; assay: Antibacterial activity against ESBL positive Klebsiella pneumoniae C1914 assessed as inhibition of bacterial growth incubated for 24 to 48 hrs by microdilution broth method; assay type: functional, organism-based; details: time 24-48 hrs; procedure, shortened: as §3
[16] = tested on: Mycobacterium tuberculosis; assay: Antitubercular activity against Mycobacterium tuberculosis CNCTC My 331/88 (H37Rv) assessed as inhibition of bacterial growth measured after 21 days of incubation by Sulas semisynthetic medium based assay; assay type: functional; details: 504 h, time 21 day; procedure, shortened: as §4
[17] = tested on: Staphylococcus aureus; assay: Antibacterial activity against methicilin-resistant Staphylococcus aureus C1923 assessed as inhibition of bacterial growth incubated for 24 to 48 hrs by microdilution broth method; assay type: functional, organism-based; details: time 24-48 hrs; procedure, shortened: as §5

Row | Structure (SMILES) | MIC99 [1] [µM] | MIC99 [2] [µM] | Activity [3] | Activity [4] | Selectivity Index [5] | Activity [6] | MIC99 [7] [µM] | Activity [8] | Activity [9] | IC50 [10] [µM] | MIC99 [11] [µM] | MIC99 [12] [µM] | Activity [13] | MIC99 [14] [µM] | Activity [15] | MIC99 [16] [µM] | Activity [17]
1 | CSc1nc(N2CCOCC2)nc2ncn(Cc3ccc4ccccc4c3)c12 | > 500 | 64 (≈ 25.1 µg/mL) | inactive | inactive | 5.3 | inactive | 8 (≈ 3.13 µg/mL) | inactive | inactive | 42.4 | 64 (≈ 25.1 µg/mL) | > 500 | inactive | 32 (≈ 12.5 µg/mL) | inactive | 8 (≈ 3.13 µg/mL) | inactive
2 | CCN(CC)c1nc2ncn(Cc3ccc4ccccc4c3)c2c(=O)[nH]1 | > 500 | > 500 | inactive | inactive | – | inactive | > 500 | inactive | inactive | – | > 500 | > 500 | inactive | > 500 | inactive | > 500 | inactive
3 | CCSc1nc(N2CCOCC2)nc2ncn(Cc3ccc4ccccc4c3)c12 | > 500 | 64 (≈ 26 µg/mL) | inactive | inactive | 16.1 | inactive | 4 (≈ 1.62 µg/mL) | inactive | inactive | 64.2 | 125 (≈ 50.7 µg/mL) | > 500 | inactive | 32 (≈ 13 µg/mL) | inactive | 4 (≈ 1.62 µg/mL) | inactive
4 | CCNc1nc(N2CCOCC2)nc2ncn(Cc3ccc4ccccc4n3)c12 | > 250 | 64 (≈ 24.9 µg/mL) | inactive | inactive | 24.08 | inactive | 4 (≈ 1.56 µg/mL) | inactive | inactive | 96.4 | 64 (≈ 24.9 µg/mL) | > 250 | inactive | 64 (≈ 24.9 µg/mL) | inactive | 8 (≈ 3.12 µg/mL) | inactive
5 | CCCCNc1nc(N2CCOCC2)nc2ncn(Cc3ccc4ccccc4c3)c12 | 64 (≈ 26.7 µg/mL) | 8 (≈ 3.33 µg/mL) | inactive | inactive | 7.7 | inactive | 4 (≈ 1.67 µg/mL) | inactive | inactive | 30.8 | 8 (≈ 3.33 µg/mL) | 125 (≈ 52.1 µg/mL) | inactive | 8 (≈ 3.33 µg/mL) | inactive | 4 (≈ 1.67 µg/mL) | inactive
6 | CCCNc1nc(N2CCOCC2)nc2ncn(Cc3ccc4ccccc4c3)c12 | 125 (≈ 50.3 µg/mL) | 8 (≈ 3.22 µg/mL) | inactive | inactive | 10.1 | inactive | 4 (≈ 1.61 µg/mL) | inactive | inactive | 40.5 | 16 (≈ 6.44 µg/mL) | 125 (≈ 50.3 µg/mL) | inactive | 8 (≈ 3.22 µg/mL) | inactive | 4 (≈ 1.61 µg/mL) | inactive
